{"source": "ChEMBL document CHEMBL1154048", "about": "“Design, synthesis and pharmacological evaluation of new 1-[3-(4-arylpiperazin-1-yl)-2-hydroxy-propyl]-3,3-diphenylpyrrolidin-2-one derivatives with antiarrhythmic, antihypertensive, and alpha-adrenolytic activity” (Eur J Med Chem, 2009)", "key": {"Rattus norvegicus": {"test_system": "Rattus norvegicus", "experiment": "Hypotensive activity in normotensive Wistar rat assessed as systolic blood pressure at 5 mg/kg, iv after 30 mins (Rvb=142.5 +/- 3.6 mmHg)", "format": "functional, Artery"}, "[1]": {"target": "T1, Alpha-1D adrenergic receptor (Rattus norvegicus) (UniProt P23944)", "T1 sequence (whole entry)": "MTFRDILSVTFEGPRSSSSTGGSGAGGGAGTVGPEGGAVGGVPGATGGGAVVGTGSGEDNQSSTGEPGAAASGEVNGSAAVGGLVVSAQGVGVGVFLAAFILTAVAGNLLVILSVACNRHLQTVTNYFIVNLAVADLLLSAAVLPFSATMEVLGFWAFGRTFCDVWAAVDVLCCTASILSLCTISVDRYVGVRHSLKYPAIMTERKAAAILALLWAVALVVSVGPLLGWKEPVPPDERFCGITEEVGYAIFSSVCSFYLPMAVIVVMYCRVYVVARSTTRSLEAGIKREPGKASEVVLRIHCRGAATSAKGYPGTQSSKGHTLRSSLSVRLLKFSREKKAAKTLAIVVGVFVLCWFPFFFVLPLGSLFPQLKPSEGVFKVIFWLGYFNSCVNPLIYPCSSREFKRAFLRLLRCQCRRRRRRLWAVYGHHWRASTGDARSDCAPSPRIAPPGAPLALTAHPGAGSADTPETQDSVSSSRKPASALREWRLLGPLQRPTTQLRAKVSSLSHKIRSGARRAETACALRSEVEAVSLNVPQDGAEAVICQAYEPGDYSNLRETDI", "experiment": "(§1) Antagonist activity at Alpha-1D adrenoceptor in Wistar rat thoracic aorta assessed as inhibition of noradrenaline-induced contraction after 30 mins", "format": "functional, tissue-based", "in_short": "(§2)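 Male Wistar rats (200–350 g) were anaesthetized with thiopental 75 mg/kg ip. Endothelium-denuded thoracic aorta rings (~4 mm) were held in Krebs–Henseleit at 37 °C, pH 7.4, gassed O2/CO2 19:1, at 2 g tension and equilibrated 3 h. Two cumulative noradrenaline curves were run 60 min apart, with 30 min antagonist incubation and continuous propranolol. EC50 came from non-linear regression, and Schild plots gave pA2. n = 5–8.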"}, "[2]": {"target": "T2, Alpha-1D adrenergic receptor (Rattus norvegicus, UniProt P23944)", "T2 sequence (P23944 whole entry)": "T1 sequence (whole entry)", "experiment": "as §1", "format": "functional, tissue-based", "settings": "read-out: pA2 (converted)", "in_short": "as §2"}}}
{"smiles": "CCOc1ccccc1N1CCN(CC(O)CN2CCC(c3ccccc3)(c3ccccc3)C2=O)CC1.Cl.Cl", "note": "(stereo not drawn)", "values": [{"measurement": "Activity", "setting": "Rattus norvegicus", "value": 113.5, "unit": "mmHg"}, {"measurement": "Activity", "setting": "[1]", "value": "Dose-dependent effect"}, {"measurement": "Kb", "setting": "[2]", "value": 55, "unit": "nM"}]}
